Compound activity as filed in PubChem.
Rows were chosen to be rich in hits. Some 0.72% of all compounds tested hit in one or more screens of this group.
DTT redox prof: compounds producing H2O2 with reducing agent – biochemical, NIH compound library profiling, artefact control for MLSCN library redox annotation, primary screen; DTT-dependent redox cycling H2O2, phenol red/HRP absorbance; 100% = 100 µM peroxide control, 0% = buffer; activation, % at 10 µM; hit rate 0.03% among 200,000; AID 878, 2007;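 active means activation of at least 50% relative to the plate's high and low controls in the primary single-dose screen; inactive means activation below 50%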;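 further: compound incubated with DTT at 0.8 mM final as the reducing agent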
ABCG2 inh: ABCG2 efflux pump inhibitors, primary screen, multiplex with ABCB1, IgMXP3 cells, flow cytometry. Broad substrate specificity ATP-binding cassette transporter ABCG2 (Homo sapiens), Q9UNQ0. JC-1 efflux. inhibition, % at 6.6 µM. hit rate 0.1% among 190,000;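 active means inhibition above 80%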;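 further: 0% = DMSO and 100% = nicardipine control wells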
Target sequence (Q9UNQ0 whole entry, looked up): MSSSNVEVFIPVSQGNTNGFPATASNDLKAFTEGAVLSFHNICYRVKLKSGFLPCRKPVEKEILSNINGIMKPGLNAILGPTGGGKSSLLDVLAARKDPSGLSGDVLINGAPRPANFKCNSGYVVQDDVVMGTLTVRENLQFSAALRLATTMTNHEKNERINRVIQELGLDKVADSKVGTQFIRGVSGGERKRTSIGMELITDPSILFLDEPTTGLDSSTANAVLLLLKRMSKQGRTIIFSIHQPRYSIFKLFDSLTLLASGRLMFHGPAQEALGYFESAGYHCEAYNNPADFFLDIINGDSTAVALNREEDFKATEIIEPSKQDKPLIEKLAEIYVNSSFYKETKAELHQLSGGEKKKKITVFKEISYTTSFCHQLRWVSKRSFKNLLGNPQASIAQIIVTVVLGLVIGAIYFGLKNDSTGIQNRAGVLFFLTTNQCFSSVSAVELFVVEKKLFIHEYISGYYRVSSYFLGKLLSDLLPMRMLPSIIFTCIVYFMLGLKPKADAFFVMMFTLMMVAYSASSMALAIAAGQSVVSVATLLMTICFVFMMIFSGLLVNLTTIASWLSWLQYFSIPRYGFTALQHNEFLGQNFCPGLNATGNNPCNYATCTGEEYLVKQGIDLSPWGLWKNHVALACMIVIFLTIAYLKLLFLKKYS
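Times: 10 min at 25 °C | Test system: Two drug-resistant human cell lines, ABCG2 and ABCB1 | Quantity: 3 million cells/mL final, two lines in 1:1 ratio | Signal: Flow cytometry, 530 nm JC-1 signal | Dosing: Compound at 6.6 µM | Controls: Nicardipine and DMSO wells | Reagent: JC-1 as fluorescent efflux pump substrate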
ABCB1 block: ABCB1 efflux pump inhibitors, primary screen, cell-based, multiplex, flow cytometry, ABCG2 counter-screen; ATP-dependent translocase ABCB1 (Homo sapiens), P08183; CCRF-Adr cells, JC-1 efflux; inhibition, % at 6.6 µM; hit rate 0.067% among 190,000; AID 1326, 2008; in the data active means inhibition above about 40%;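 further: 0% = vehicle and 100% = reference inhibitor; higher value means more JC-1 retained so stronger ABCB1 efflux block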
GSH fluor: compound fluorescence on glutathione beads, profiling panel, artefact control, biophysical, 488/530 nm, flow cytometry | GSH beads flow cytometry, compound fluorescence 488/530 nm; hits give high values | fluorescence (KMESF) at 10 µM | hit rate 0.25% among 190,000 | AID 1776, 2009; in the data active means fluorescence above about 89;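 further: glutathione beads carrying GST-tagged Bcl family fusion proteins plus one bare bead set; values are compound well signal with DMSO vehicle wells as background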
Avidin bead fluor: green autofluorescence of compounds with avidin beads – biophysical, 488/530 nm, flow cytometry, artefact control, profiling panel; compound fluorescence 488/530 nm; hits give high values; fluorescence (KMESF) at 10 µM; hit rate 0.38% among 220,000; in the data active means fluorescence above about 47
* marks the source's active call; other numbers are inactive results; ! = not active in a repeat.

How did CC(C)Cn1c(N)c(C(=O)CSc2ncnc3sc4c(c23)CCCC4)c(=O)n(C)c1=O do in these assays?
DTT redox prof: 0; ABCG2 inh: 0; ABCB1 block: 3; GSH fluor: 101*; Avidin bead fluor: 3

Results for CCOc1ccc2nc(SCC(=O)c3ccccc3)sc2c1 ?
DTT redox prof: 0; ABCG2 inh: 2; ABCB1 block: 0; GSH fluor: 263*; Avidin bead fluor: 9

What do the screens show for `CCSc1nc(C)nc2sc(C)c(C)c12`?
Avidin bead fluor: 9

Results for NC(=O)c1oc2ccccc2c1NC(=O)c1ccco1 ?
DTT redox prof: 0; ABCG2 inh: 6; ABCB1 block: 0; GSH fluor: 13; Avidin bead fluor: 21

Results for O=C(Nc1ccncc1)C1CC1c1ccccc1 (stereo not given) ?
DTT redox prof: -2; ABCG2 inh: 2; ABCB1 block: 0; GSH fluor: 16; Avidin bead fluor: 8

What do the screens show for `Cc1nn(CC(=O)NCCN2CCOCC2)c(=O)c2ccccc12`?
DTT redox prof: 0; ABCG2 inh: 0; ABCB1 block: 1; GSH fluor: 26; Avidin bead fluor: 12

How did CC(C)c1ccccc1OCCCCCNCCO do in these assays?
DTT redox prof: 2; ABCG2 inh: 2; ABCB1 block: 0; GSH fluor: 23; Avidin bead fluor: 48*

How did CC(C)N1CCN(Cc2cccn2-c2nccs2)CC1CCO (stereo not given) do in these assays?
DTT redox prof: -1; ABCG2 inh: 6; ABCB1 block: 0; GSH fluor: 11; Avidin bead fluor: 56*

Results for CCOC(=O)c1cccc(-n2c(-c3ccc(OC)cc3)nc3nc4ccccc4nc32)c1 ?
DTT redox prof: 0; ABCG2 inh: -3; ABCB1 block: 0; GSH fluor: 15; Avidin bead fluor: 124*

What do the screens show for `CCCCOC(=O)C(C)Nc1n[nH]c(=S)[nH]c1=O` (stereo not given)?
DTT redox prof: 0; ABCG2 inh: -3; ABCB1 block: -1; GSH fluor: 11; Avidin bead fluor: 5

What do the screens show for `COC(=O)C(C(=O)OC)c1ccccc1[N+](=O)[O-]`?
DTT redox prof: 0; ABCG2 inh: 2; ABCB1 block: 0; GSH fluor: 272*; Avidin bead fluor: 7

What do the screens show for `CC(C)CNC(=O)CCc1c[nH]c2ccccc12`?
DTT redox prof: 0; ABCG2 inh: 21; ABCB1 block: 1; GSH fluor: 31; Avidin bead fluor: 10

What do the screens show for `O=C(Nc1ccccc1)Nc1ccccn1`?
DTT redox prof: -1; ABCG2 inh: 13; ABCB1 block: 0; GSH fluor: 32; Avidin bead fluor: 68*!

Results for COc1cc(-c2nnc(-c3cc(OC)c(OC)c(OC)c3)o2)cc(OC)c1OC ?
DTT redox prof: 1; ABCG2 inh: 7; ABCB1 block: 0; GSH fluor: 102*; Avidin bead fluor: 5

What do the screens show for `O=C1CC(c2ccccc2)=Nc2ccccc2N1`?
DTT redox prof: 0; ABCG2 inh: 7; ABCB1 block: 0; GSH fluor: 37; Avidin bead fluor: 13

What do the screens show for `N#Cc1ccc(COC(=O)C2CCC(=O)N2)cc1` (stereo not given)?
DTT redox prof: 0; ABCG2 inh: 1; ABCB1 block: 0; GSH fluor: 258*; Avidin bead fluor: 7

What do the screens show for `Cc1cn2c(N)c(C=C3C=C(Cl)C(=O)C(Cl)=C3)c(=O)nc2s1`?
DTT redox prof: -1; ABCG2 inh: 4; ABCB1 block: 5; GSH fluor: 13; Avidin bead fluor: 179*

How did N#CC(C(=O)Nc1ccc(Cl)c(Cl)c1)=C1Nc2ccccc2N1 do in these assays?
DTT redox prof: 1; ABCG2 inh: 17; ABCB1 block: 1; GSH fluor: 26; Avidin bead fluor: 50*

How did COC(=O)CC1C(=O)NCCN1C(=O)CSc1nnnn1-c1ccc(Cl)cc1 (stereo not given) do in these assays?
DTT redox prof: 0; ABCG2 inh: 4; ABCB1 block: 0; GSH fluor: 12; Avidin bead fluor: 13

How did CC(Nc1n[nH]c(=S)[nH]c1=O)C(=O)OCc1ccccc1 (stereo not given) do in these assays?
DTT redox prof: -1; ABCG2 inh: -4; ABCB1 block: -1; GSH fluor: 238*; Avidin bead fluor: 6

How did Cc1ccc(Cl)cc1NC(C#N)c1ccccc1 (stereo not given) do in these assays?
Avidin bead fluor: 8

How did C/C(=N\NC(=O)c1cc(-c2ccc(C)s2)[nH]n1)c1ccco1 do in these assays?
DTT redox prof: 0; ABCG2 inh: 0; ABCB1 block: 0; GSH fluor: 9; Avidin bead fluor: 4

Results for O=C(c1ccc(F)cc1)C(CCCCCC(CN1CCOCC1)C(=O)c1ccc(F)cc1)CN1CCOCC1 (stereo not given) ?
DTT redox prof: 1; ABCG2 inh: -3; ABCB1 block: -2; GSH fluor: 21; Avidin bead fluor: 185*

What do the screens show for `Cc1ccc(S(=O)(=O)Nc2ccc3nc(N)sc3c2)cc1`?
DTT redox prof: 2; ABCG2 inh: 2; ABCB1 block: 1; GSH fluor: 27; Avidin bead fluor: 49*

How did Cc1cc(N2CCOCC2)c2c(N)c(C)cc(C)c2n1 do in these assays?
DTT redox prof: 4; ABCG2 inh: 1; ABCB1 block: 0; GSH fluor: 26; Avidin bead fluor: 61*

Results for COc1ccc(C(=O)CSc2nnc(CC(=O)Nc3ccccc3OC)n2C)cc1 ?
DTT redox prof: 0; ABCG2 inh: 3; ABCB1 block: 1; GSH fluor: 20; Avidin bead fluor: 5

What do the screens show for `C=CCN1C(=O)C2(NC(=O)c3ccccc3N2)c2ccccc21` (stereo not given)?
DTT redox prof: 0; ABCG2 inh: 3; ABCB1 block: 0; GSH fluor: 22; Avidin bead fluor: 164*

How did COc1cccc(C(=O)Oc2cc3c4c(c2)C(C)=CC(C)(C)N4C(=O)C3=O)c1 do in these assays?
DTT redox prof: 1; ABCG2 inh: 14; ABCB1 block: 3; GSH fluor: 11; Avidin bead fluor: 26

How did Cc1ccc(CNC(=O)c2cnc(-c3ccccn3)nc2C(F)(F)F)cc1 do in these assays?
DTT redox prof: 0; ABCG2 inh: 0; ABCB1 block: 0; GSH fluor: 276*; Avidin bead fluor: 7

Results for O=C(COc1ccc(/C=N/NC(=O)c2cc3ccccc3o2)cc1Cl)Nc1ccccc1 ?
DTT redox prof: -4; ABCG2 inh: -3; ABCB1 block: -1; GSH fluor: 116*; Avidin bead fluor: 49*

Results for NC(=O)c1ccc(N=Nc2c(-c3ccccc3)[nH]n(-c3ccccc3)c2=O)cc1 ?
DTT redox prof: -2; ABCG2 inh: 3; ABCB1 block: 0; GSH fluor: 11; Avidin bead fluor: 63*
